Reference: ChEMBL document CHEMBL4842338, “System-oriented optimization of multi-target 2,6-diaminopurine derivatives: Easily accessible broad-spectrum antivirals active against flaviviruses, influenza virus and SARS-CoV-2” (Eur J Med Chem, 2021)
The source made the active and inactive calls. No cut-off for these calls is given here.

Key:
Huh-7 = test: (§1) Cytotoxicity against human Huh-7 cells assessed as reduction in cell viability by Celltiter-Glo luminescent cell viability assay; assay type: cell-based; settings: huh-7
Summary of the method: (§2)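 Compound-exposed cells assessed by CellTiter-Glo luminescence versus DMSO control; CC50 from dose-response.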

[1] = Selectivity index, ratio of CC50 for human Huh-7 cells to IC50 for Zika virus H/PF/2013 infected in pre-seeded Huh-7 cells assessed as inhibition of viral replication incubated for 72 hrs by immunodetection based secondary yield reduction assay; assay type: toxicity, cell-based; settings: read-out: Selectivity Index
[2] = Selectivity index, ratio of CC50 for human Huh-7 cells to IC50 for Dengue virus serotype 2 New Guinea C infected in pre-seeded Huh-7 cells assessed as inhibition of viral replication incubated for 72 hrs by immunodetection based secondary yield reduction assay; assay type: toxicity, cell-based; settings: read-out: Selectivity Index
Zika virus = test: Antiviral activity against Zika virus H/PF/2013 infected in pre-seeded Huh-7 cells assessed as inhibition of viral replication incubated for 72 hrs by immunodetection based secondary yield reduction assay; assay type: functional, organism-based; settings: H/PF/2013, Huh-7, 72 h
[3] = as §1; assay type: cell-based; settings: Huh-7 cells; summary of the method: as §2
dengue virus type 2 [4] = test: Antiviral activity against Dengue virus serotype 2 New Guinea C infected in pre-seeded Huh-7 cells assessed as inhibition of viral replication incubated for 72 hrs by immunodetection based secondary yield reduction assay; assay type: functional, organism-based
[5] = Selectivity index, ratio of CC50 for human Huh-7 cells to IC50 for Dengue virus serotype 2 New Guinea C infected in pre-seeded Huh-7 cells assessed as inhibition of viral replication incubated for 72 hrs by immunodetection based direct yield reduction assay; assay type: toxicity, cell-based; settings: read-out: Selectivity Index
Summary of the method: (§3)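 Direct yield reduction in Huh7 cells (7000/well), infected with 50 TCID₅₀ of DENV or ZIKV, or 25 TCID₅₀ of WNV. Adsorption 1 h at 37 °C, then virus removed and serial compound dilutions added. Incubated 72 h (DENV, ZIKV) or 48 h (WNV). Viral antigen immunodetected on the monolayer. IC₅₀ by non-linear regression, mean of three experiments. SI = CC₅₀ (Huh7, CellTiter-Glo luminescence)/IC₅₀.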

West Nile virus [6] = test: Antiviral activity against West Nile virus lineage 1 (Italy/2009) infected in pre-seeded Huh-7 cells assessed as inhibition of viral replication incubated for 48 hrs by immunodetection based direct yield reduction assay; assay type: functional, organism-based
dengue virus type 2 [7] = test: Antiviral activity against Dengue virus serotype 2 New Guinea C infected in pre-seeded Huh-7 cells assessed as inhibition of viral replication incubated for 72 hrs by immunodetection based direct yield reduction assay; assay type: functional, organism-based; settings: Dengue virus, New Guinea C, Huh-7, 72 h; read-out: IC50
[8] = Inhibition of DENV NS5-MTase domain using GpppA2'OMe-RNA74 as a substrate incubated for 30 mins by filter binding assay; parameters: species or system dengue virus type 2; settings: read-out: IC50
Summary of the method: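 MTase (1 μM) incubated with increasing inhibitor in 40 mM Tris-HCl pH 7.5, 5 mM DTT, 10 μM AdoMet ([3H]-labelled), 0.5 μM GpppA2′OMe-RNA74 substrate, 30 °C for 30 min; stopped in ice-cold 100 μM AdoHcy; DEAE filter binding, scintillation counting.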

[9] = Inhibition of full length ZIKV NS5-MTase domain using 7MeGpppAC4 as a substrate incubated for 30 mins by filter binding assay; parameters: species or system Zika virus
[10] = Inhibition of Dengue virus 2 […] RNA dependent RNA polymerase incubated for 10 mins by picogreen staining based fluorescent analysis (Rvb= 0.27+/-0.03 uM); parameters: species or system dengue virus type 2
[11] = Selectivity index, ratio of CC50 for human Huh-7 cells to IC50 for West Nile virus lineage 1 (Italy/2009) infected in pre-seeded Huh-7 cells assessed as inhibition of viral replication incubated for 48 hrs by immunodetection based direct yield reduction assay; assay type: toxicity, cell-based; settings: read-out: Selectivity Index; summary of the method: as §3
[12] = Inhibition of full length Dengue virus 2 NS5 RNA dependent RNA polymerase incubated for 10 mins by picogreen staining based fluorescent analysis (Rvb= 0.32+/-0.05 uM); parameters: species or system dengue virus type 2
[13] = biological target: Fyn (Tyrosine-protein kinase Fyn) (Homo sapiens, UniProt P06241); test: Inhibition of human recombinant N terminal His6 tagged full length Fyn assessed as residual activity at 5 uM using […] as a substrate in the presence of NP-40 incubated for 10 mins by scintillation counting analysis relative to control; settings: probe […], read-out: Activity
Summary of the method: (§4)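 Compounds at fixed 5 μM; 10–50 ng kinase, substrate and NP-40/BSA per supplementary table, 10 μL at 30 °C for 10 min in low-binding tubes. Reactions spotted on filter, dried, scintillation counted. Mean ± SD of two independent experiments.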

[14] = Selectivity index, ratio of CC50 for human Huh-7 cells to IC50 for West Nile virus lineage 1 (Italy/2009) infected in pre-seeded Huh-7 cells assessed as inhibition of viral replication incubated for 48 hrs by immunodetection based plaque reduction assay; assay type: toxicity, cell-based; settings: read-out: Selectivity Index
[15] = Inhibition of full length ZIKA virus NS5 RNA dependent RNA polymerase incubated for 10 mins by picogreen staining based fluorescent analysis (Rvb= 1+/-0.2 uM)
[16] = biological target: Src (Proto-oncogene tyrosine-protein kinase Src) (Homo sapiens, UniProt P12931); test: Inhibition of human recombinant N terminal His6 tagged full length Src assessed as residual activity at 5 uM using KVEKIGEGTYGVVYK as a substrate in the presence of NP-40 incubated for 10 mins by scintillation counting analysis relative to control; settings: probe KVEKIGEGTYGVVYK, read-out: Activity; summary of the method: as §4
[17] = Antioxidant activity assessed as inhibition of ABTS radical scavenging activity at 10 uM to 1 mM measured after 10 mins; assay type: functional
Summary of the method: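 ABTS radical solution diluted in ethanol (1:100) to A734 0.70; 3.0 mL mixed with 30 μL sample in DMSO at 10 μM–1 mM; A734 read after exactly 10 min; ascorbic acid reference; % scavenging = (A0−As)/A0×100.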

[18] = biological target: PIK3CA (Phosphatidylinositol 4,5-bisphosphate 3-kinase catalytic subunit alpha isoform) (Homo sapiens, UniProt P42336); test: Inhibition of human full length PIK3CA assessed as residual activity at 5 uM using PI:PS (1:3) as a substrate incubated for 10 mins by scintillation counting analysis relative to control; settings: full length PIK3CA enzyme, probe PI:PS (1:3), read-out: Activity
Summary of the method: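 Radiometric kinase reaction with 10–50 ng enzyme and compound fixed at 5 μM, 10 μL at 30 °C for 10 min. Reactions spotted on filter and counted by scintillation. Residual activity is the mean ± SD of two independent experiments.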

[19] = biological target: Abl (Tyrosine-protein kinase ABL1) (Homo sapiens, UniProt P00519); test: Inhibition of human recombinant N terminal His6 tagged Abl (27 to end residue) assessed as residual activity at 5 uM using KKGEAIYAADFA-NH2 as a substrate in the presence of NP-40 incubated for 10 mins by scintillation counting analysis relative to control; settings: probe KKGEAIYAADFA-NH2, read-out: Activity; summary of the method: as §4
CDK9/cyclin T1 = CDK9/cyclin T1 (Homo sapiens, UniProt P50750); test: Inhibition of human full length CDK9/ His-tagged cT1 assessed as residual activity at 5 uM using CDKtide as a substrate in the presence of BSA incubated for 10 mins by scintillation counting analysis relative to control; assay type: protein-complex assay; settings: full length CDK9/His-tagged cyclin T1 complex, probe CDKtide, read-out: Activity; summary of the method: as §4
West Nile virus [20] = test: Antiviral activity against West Nile virus lineage 1 (Italy/2009) infected in pre-seeded Huh-7 cells assessed as inhibition of viral replication incubated for 48 hrs by immunodetection based plaque reduction assay; assay type: functional, organism-based; settings: Huh-7, 48 h
[21] = Dengue virus, New Guinea C, Huh-7, 72 h, read-out: IC50
[22] = West Nile virus, lineage 1 (Italy/2009), Huh-7, 48 h, read-out: IC50

Sequence of CDK9/cyclin T1 (O60563 whole entry): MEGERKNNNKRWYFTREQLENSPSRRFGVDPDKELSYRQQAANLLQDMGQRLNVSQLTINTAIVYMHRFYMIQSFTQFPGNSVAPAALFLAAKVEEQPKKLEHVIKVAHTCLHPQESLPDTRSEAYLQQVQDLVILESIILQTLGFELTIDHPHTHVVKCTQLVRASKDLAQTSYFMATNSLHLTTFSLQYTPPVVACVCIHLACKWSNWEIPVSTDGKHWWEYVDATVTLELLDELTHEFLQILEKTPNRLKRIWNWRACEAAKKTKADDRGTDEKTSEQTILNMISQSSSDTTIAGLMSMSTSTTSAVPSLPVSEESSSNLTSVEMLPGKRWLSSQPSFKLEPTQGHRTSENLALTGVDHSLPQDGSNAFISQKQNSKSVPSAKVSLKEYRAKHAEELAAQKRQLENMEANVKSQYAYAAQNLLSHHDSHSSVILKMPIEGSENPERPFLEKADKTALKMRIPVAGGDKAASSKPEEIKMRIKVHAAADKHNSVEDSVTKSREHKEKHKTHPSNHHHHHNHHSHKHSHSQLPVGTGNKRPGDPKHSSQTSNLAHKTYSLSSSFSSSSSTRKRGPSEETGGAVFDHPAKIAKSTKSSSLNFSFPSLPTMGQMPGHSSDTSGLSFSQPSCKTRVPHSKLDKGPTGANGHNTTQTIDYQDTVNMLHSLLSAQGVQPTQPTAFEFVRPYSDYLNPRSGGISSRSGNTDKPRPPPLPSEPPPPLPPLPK
Sequence of CDK9/cyclin T1 (P50750 whole entry): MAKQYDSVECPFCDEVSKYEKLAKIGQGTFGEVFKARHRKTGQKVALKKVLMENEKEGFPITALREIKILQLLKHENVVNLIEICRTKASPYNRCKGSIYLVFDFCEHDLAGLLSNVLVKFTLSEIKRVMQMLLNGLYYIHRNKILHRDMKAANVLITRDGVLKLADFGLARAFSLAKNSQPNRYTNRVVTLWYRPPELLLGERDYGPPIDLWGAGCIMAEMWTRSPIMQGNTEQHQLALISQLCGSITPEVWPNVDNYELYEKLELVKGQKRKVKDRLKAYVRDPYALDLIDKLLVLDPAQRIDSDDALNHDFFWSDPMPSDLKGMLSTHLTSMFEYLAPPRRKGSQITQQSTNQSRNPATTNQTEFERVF
Sequence of Abl (Tyrosine-protein kinase ABL1) (P00519 whole entry): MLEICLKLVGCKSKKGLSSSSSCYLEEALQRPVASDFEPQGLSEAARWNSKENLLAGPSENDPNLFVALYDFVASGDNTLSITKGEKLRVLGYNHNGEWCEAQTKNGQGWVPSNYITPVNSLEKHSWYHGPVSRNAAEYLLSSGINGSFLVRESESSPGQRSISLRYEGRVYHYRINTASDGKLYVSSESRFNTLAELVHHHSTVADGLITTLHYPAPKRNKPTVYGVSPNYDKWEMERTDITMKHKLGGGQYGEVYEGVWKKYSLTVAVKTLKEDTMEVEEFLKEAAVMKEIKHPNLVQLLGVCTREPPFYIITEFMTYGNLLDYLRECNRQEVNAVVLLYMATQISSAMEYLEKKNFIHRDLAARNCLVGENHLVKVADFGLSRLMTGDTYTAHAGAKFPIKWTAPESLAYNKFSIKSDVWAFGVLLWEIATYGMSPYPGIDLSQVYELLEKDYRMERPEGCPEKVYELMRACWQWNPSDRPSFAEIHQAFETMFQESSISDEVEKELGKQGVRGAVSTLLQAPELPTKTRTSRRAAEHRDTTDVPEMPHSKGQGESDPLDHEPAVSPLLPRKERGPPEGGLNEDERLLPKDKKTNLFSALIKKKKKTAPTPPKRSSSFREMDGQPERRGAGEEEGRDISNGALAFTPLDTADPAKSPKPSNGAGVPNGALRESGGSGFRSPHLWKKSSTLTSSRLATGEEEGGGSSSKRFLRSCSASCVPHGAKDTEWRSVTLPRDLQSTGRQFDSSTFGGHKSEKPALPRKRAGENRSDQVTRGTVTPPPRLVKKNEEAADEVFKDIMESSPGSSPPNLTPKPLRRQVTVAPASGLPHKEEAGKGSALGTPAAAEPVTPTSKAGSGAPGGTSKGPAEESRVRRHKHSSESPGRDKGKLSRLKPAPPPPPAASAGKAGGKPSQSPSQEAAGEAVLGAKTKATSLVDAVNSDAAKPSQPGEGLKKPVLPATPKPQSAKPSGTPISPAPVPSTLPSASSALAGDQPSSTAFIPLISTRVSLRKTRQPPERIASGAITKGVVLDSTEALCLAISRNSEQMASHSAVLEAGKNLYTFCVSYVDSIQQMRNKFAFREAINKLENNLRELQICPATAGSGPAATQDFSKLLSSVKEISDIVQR
Sequence of Src (Proto-oncogene tyrosine-protein kinase Src) (P12931 2-536 limits assumed): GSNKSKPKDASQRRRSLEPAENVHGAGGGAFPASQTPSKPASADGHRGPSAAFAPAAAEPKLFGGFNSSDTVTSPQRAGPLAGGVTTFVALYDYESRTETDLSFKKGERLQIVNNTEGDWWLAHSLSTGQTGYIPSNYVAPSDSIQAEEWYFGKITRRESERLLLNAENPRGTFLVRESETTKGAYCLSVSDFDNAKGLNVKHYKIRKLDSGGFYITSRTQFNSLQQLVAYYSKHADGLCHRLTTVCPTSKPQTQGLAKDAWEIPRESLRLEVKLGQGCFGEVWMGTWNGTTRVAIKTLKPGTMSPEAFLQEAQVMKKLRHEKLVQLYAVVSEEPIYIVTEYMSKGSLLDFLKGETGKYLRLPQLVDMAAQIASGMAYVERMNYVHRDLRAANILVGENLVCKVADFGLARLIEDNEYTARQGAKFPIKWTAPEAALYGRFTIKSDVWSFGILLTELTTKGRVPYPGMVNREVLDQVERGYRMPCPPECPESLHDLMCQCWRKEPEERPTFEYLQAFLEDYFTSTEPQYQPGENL
Sequence of Fyn (Tyrosine-protein kinase Fyn) (P06241 whole entry): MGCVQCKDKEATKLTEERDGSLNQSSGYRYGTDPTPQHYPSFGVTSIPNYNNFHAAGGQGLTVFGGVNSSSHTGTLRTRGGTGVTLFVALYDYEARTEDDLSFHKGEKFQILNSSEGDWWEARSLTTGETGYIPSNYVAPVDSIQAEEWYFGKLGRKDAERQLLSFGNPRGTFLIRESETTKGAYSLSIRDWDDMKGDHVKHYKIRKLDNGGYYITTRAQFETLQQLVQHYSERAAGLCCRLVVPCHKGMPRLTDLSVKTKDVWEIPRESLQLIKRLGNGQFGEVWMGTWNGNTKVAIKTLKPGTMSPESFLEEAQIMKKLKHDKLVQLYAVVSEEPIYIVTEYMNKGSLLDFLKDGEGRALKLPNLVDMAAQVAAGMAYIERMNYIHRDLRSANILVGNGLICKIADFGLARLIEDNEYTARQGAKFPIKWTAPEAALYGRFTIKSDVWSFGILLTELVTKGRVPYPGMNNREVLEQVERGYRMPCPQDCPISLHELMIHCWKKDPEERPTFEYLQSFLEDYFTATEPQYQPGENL
Sequence of PIK3CA (Phosphatidylinositol 4,5-bisphosphate 3-kinase catalytic subunit alpha isoform) (P42336 whole entry, canonical isoform): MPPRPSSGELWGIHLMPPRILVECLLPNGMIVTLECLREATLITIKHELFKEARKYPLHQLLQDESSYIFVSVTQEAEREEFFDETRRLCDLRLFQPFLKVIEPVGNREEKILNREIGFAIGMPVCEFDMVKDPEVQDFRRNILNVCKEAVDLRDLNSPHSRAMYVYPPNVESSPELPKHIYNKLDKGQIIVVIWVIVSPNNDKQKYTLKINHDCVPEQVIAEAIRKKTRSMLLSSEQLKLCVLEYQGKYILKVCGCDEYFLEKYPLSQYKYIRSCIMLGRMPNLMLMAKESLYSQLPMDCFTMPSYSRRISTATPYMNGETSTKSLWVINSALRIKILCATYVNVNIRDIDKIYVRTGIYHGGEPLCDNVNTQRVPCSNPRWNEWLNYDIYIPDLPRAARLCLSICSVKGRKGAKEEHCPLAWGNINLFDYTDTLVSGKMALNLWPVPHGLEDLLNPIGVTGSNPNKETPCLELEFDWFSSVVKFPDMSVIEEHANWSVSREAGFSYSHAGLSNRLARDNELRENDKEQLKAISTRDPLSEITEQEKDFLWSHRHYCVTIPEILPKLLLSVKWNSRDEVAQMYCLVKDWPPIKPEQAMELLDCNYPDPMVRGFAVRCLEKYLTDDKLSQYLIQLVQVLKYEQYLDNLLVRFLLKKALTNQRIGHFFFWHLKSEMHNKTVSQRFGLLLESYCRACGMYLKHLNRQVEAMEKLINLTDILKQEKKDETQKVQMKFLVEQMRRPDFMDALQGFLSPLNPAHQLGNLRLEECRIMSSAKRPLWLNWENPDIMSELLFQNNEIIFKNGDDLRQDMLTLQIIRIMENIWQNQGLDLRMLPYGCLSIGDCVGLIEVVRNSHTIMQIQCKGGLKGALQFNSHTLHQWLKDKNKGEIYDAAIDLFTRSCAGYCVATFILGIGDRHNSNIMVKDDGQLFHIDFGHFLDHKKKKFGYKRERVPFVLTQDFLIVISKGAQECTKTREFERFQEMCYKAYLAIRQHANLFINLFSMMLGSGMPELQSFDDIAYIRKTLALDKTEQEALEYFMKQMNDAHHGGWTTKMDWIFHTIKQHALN

| SMILES | CC50 (Huh-7) [µM] | selectivity ratio at 72 h [1] | selectivity ratio at 72 h [2] | IC50 (Zika virus) [µM] | IC50 (dengue virus type 2 [4]; [21]) [µM] | further results |
| --- | --- | --- | --- | --- | --- | --- |
| FC(F)(F)c1ccc(NNc2nc(NCCOc3ccccc3)nc3[nH]cnc23)cc1 | 8 |  |  |  |  |  |
| FC(F)(F)c1cc(NNc2nc(NCCOc3ccccc3)nc3[nH]cnc23)cc(C(F)(F)F)c1 | 5 |  |  |  |  |  |
| FC(F)(F)c1cc(/N=N/c2nc(NCCOc3ccccc3)nc3[nH]cnc23)cc(C(F)(F)F)c1 | 7.5 |  |  |  |  |  |
| FC(F)(F)c1cccc(Nc2nc(NCCOc3ccccc3)c3nc[nH]c3n2)c1 | 6 |  |  |  |  |  |
| COc1cc(Nc2nc(NCCOc3ccccc3)nc3[nH]cnc23)cc(OC)c1OC | 7.5 |  |  |  |  |  |
| CNc1nc(Nc2cccc(C(=O)OC)c2)c2nc[nH]c2n1 |  | 25 | 11 | 8 | 18 | CC50 [3]: 200 µM |
| Fc1cc(F)cc(NNc2nc(NCCOc3ccccc3)nc3[nH]cnc23)c1 | 8.5 |  |  |  |  |  |
| Fc1cc(F)cc(/N=N/c2nc(NCCOc3ccccc3)nc3[nH]cnc23)c1 | 12 |  |  |  |  |  |
| COC(=O)c1cccc(Nc2nc(NCCO)nc3[nH]cnc23)c1 |  | 32 | 11 | 6.2 | 17.5 | CC50 [3]: 200 µM |
| Oc1ccc(Nc2nc(NCCOc3ccccc3)nc3[nH]cnc23)cc1O |  | 8 |  | 25 |  | CC50 [3]: 200 µM; IC50 (dengue virus type 2 [4]; huh-7): Not Active |
| CNc1nc(Nc2cccc(F)c2)c2nc[nH]c2n1 | 84 | 6 | 9 | 14.7 | 9.3 |  |
| COC(=O)c1cccc(Nc2nc(NCCOc3ccccc3)nc3[nH]cnc23)c1 | 100 | 12 |  | 8.2 |  | IC50 (dengue virus type 2 [4]; huh-7): Not Active |
| CNc1nc(Nc2cccc(C(F)(F)F)c2)c2nc[nH]c2n1 |  |  | 57 |  | 3.5 | selectivity ratio at 72 h [5]: 41; IC50 (West Nile virus [6]; huh-7): Not Active; IC50 (dengue virus type 2 [7]): 4.9 µM; CC50 [3]: 200 µM |
| Nc1ncnc2c1ncn2[C@@H]1O[C@H](C[C@@H](N)CC[C@H](N)C(=O)O)[C@@H](O)[C@H]1O [SINEFUNGIN] |  |  |  |  |  | IC50 [8]: 0.63 µM; IC50 ([9]; read-out: IC50): 1.18 µM |
| Fc1cccc(/N=N/c2nc(NCCOc3ccccc3)nc3[nH]cnc23)c1 | 18.5 | 7 | 5 | 2.8 | 4 | IC50 [10]: > 100 µM; IC50 [8]: 226 µM; selectivity ratio at 48 h [11]: 28; IC50 [12]: > 100 µM; activity at 10 min, 5 µM [13]: 89%; selectivity ratio at 48 h [14]: 30; IC50 [9]: Not Active; IC50 [15]: > 100 µM; activity at 10 min, 5 µM [16]: > 98%; Activity [17]: Active; IC50 (West Nile virus [6]; [22]): 0.6 µM; activity at 10 min, 5 µM [18]: 78%; activity at 10 min, 5 µM [19]: > 98%; activity at 10 min, 5 µM (CDK9/cyclin T1): > 98%; IC50 (West Nile virus [20]): 0.6 µM |
| OCCNc1nc(Nc2cccc(C(F)(F)F)c2)c2nc[nH]c2n1 | 50 | 5 | 11 | 10.6 | 4.5 | selectivity ratio at 48 h [11]: 26; selectivity ratio at 48 h [14]: 33; IC50 (West Nile virus [6]; [22]): 1.9 µM; IC50 (West Nile virus [20]): 1.5 µM |
| FC(F)(F)c1cccc(NNc2nc(NCCOc3ccccc3)nc3[nH]cnc23)c1 | 7.5 |  |  |  |  |  |
| O=C(O)c1cccc(Nc2nc(NCCOc3ccccc3)nc3[nH]cnc23)c1 |  | 7 | 7 | 29 | 28.2 | CC50 [3]: 200 µM |
| Fc1cccc(Nc2nc(NCCOc3ccccc3)c3nc[nH]c3n2)c1 | 8 |  |  |  |  |  |
| FC(F)(F)c1ccc(/N=N/c2nc(NCCOc3ccccc3)nc3[nH]cnc23)cc1 | 8 |  |  |  |  |  |
| Oc1cccc(Nc2nc(NCCOc3ccccc3)nc3[nH]cnc23)c1 |  |  |  |  |  | activity at 10 min, 5 µM [19]: 65%; activity at 10 min, 5 µM (CDK9/cyclin T1): > 98% |
| CNc1nc(Nc2cccc(C(=O)O)c2)c2nc[nH]c2n1 |  | 6 |  | 33.5 |  | CC50 [3]: 200 µM; IC50 (dengue virus type 2 [4]; huh-7): Not Active |
| OCCNc1nc(Nc2cccc(F)c2)c2nc[nH]c2n1 | 136 | 15 | 5 | 8.9 | 29.8 |  |
